# Measurements from ChEMBL document CHEMBL1129498, “Azole endothelin antagonists. 2. Structure-activity studies” (J Med Chem, 1996).
# Legend:
# MMQ = assay: Inhibitory activity was evaluated by measuring the PI hydrolysis in MMQ cell line; format: functional, cell-based, Rattus norvegicus
# Method in brief: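 MMQ cells (0.4 × 10⁶ cells/mL) labeled 16 h with 10 µCi/mL [³H]myoinositol in RPMI, PBS-washed, then held 60 min in buffer A with protease inhibitors and 10 mM LiCl. Compound pre-incubated 5 min, then 1 nM ET-1 challenge for 30 min at 37 °C, stopped with chloroform-methanol. Total inositol phosphates extracted and taken from the aqueous phase by AG1-X8 anion-exchange batch chromatography.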
# Endothelin-1 receptor = target: T1, Endothelin-1 receptor (Rattus norvegicus, UniProt P26684); assay: Inhibitory activity was evaluated against ET- A Binding to Endothelin A receptor in MMQ cell homogenates; format: cell-free
# T1 sequence (P26684 whole entry): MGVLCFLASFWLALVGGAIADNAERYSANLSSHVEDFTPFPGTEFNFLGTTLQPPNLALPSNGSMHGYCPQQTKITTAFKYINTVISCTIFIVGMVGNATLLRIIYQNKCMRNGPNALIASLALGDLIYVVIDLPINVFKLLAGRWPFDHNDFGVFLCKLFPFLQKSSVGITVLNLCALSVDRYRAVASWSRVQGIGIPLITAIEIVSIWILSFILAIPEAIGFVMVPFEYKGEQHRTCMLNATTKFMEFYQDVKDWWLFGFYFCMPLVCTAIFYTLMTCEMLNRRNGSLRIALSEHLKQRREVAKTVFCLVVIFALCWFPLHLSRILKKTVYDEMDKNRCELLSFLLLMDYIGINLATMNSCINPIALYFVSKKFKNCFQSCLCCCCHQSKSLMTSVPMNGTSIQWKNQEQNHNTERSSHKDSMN
# [1] = target: T2, Endothelin receptor type B (Sus scrofa, UniProt P35463); assay: Inhibitory activity was evaluated against ET- B Binding to Endothelin B receptor from porcine cerebellar membranes
# T2 sequence (P35463 whole entry): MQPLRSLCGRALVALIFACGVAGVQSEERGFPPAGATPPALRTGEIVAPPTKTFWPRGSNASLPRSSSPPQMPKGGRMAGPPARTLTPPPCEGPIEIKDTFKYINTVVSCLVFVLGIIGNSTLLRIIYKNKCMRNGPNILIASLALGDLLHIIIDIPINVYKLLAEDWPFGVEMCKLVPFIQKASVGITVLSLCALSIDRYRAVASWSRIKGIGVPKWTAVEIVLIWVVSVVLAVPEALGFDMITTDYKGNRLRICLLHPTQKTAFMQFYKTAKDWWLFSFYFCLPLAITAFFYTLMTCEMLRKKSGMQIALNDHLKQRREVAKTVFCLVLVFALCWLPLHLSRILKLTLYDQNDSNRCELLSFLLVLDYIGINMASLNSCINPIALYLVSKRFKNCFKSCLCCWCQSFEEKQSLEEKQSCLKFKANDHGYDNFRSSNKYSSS
"IC50 (MMQ; Rattus norvegicus, MMQ)",IC50 (Endothelin-1 receptor),IC50 [1],IC50 (MMQ; mmq),Compound
6.1 nM,5.7 nM,35000 nM,–,Cc1oc([C@@H](Cc2cn(C)c3ccccc23)NC(=O)[C@H](CC(C)C)NC(=O)N2CCOC23CCCCC3)nc1C(=O)O
3.6 nM,5.9 nM,34000 nM,–,Cc1oc([C@@H](Cc2cn(C)c3ccccc23)NC(=O)[C@H](CC(C)C)NC(=O)N2CCc3ccccc32)nc1C(=O)O
1.3 nM,7.6 nM,37000 nM,–,Cc1[nH]c([C@@H](Cc2cn(C)c3ccccc23)NC(=O)[C@H](CC(C)C)NC(=O)Nc2ccccc2)nc1C(=O)O
87 nM,60 nM,42000 nM,–,Cc1[nH]c([C@@H](Cc2cn(C)c3ccccc23)NC(=O)[C@H](CC(C)C)NC(=O)NC2CCCCCC2)nc1C(=O)O
–,19 nM,9500 nM,36 nM,Cc1[nH]c([C@@H](Cc2cn(C)c3ccccc23)NC(=O)[C@H](CC(C)C)NC(=O)NC2CC3CCC2C3)nc1C(=O)O (stereo in doubt; 14p)
